Data on 3 compounds can be found in ChEMBL document CHEMBL4725387, “Synthesis and pharmacological evaluation of piperidine (piperazine)-amide substituted derivatives as multi-target antipsychotics” (Bioorg Med Chem Lett, 2020).

Data set [1] addresses 5-hydroxytryptamine receptor 6 (Homo sapiens, UniProt P50406). Nature of the data set: Binding affinity to 5HT6 receptor (unknown origin). The method in brief:
(§1)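 Radioligand displacement binding. Ki is the mean ± SEM of three experiments.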

Data set [2] concerns the target T1, Alpha-2A adrenergic receptor (Homo sapiens, UniProt P08913).
T1 sequence (P08913 whole entry): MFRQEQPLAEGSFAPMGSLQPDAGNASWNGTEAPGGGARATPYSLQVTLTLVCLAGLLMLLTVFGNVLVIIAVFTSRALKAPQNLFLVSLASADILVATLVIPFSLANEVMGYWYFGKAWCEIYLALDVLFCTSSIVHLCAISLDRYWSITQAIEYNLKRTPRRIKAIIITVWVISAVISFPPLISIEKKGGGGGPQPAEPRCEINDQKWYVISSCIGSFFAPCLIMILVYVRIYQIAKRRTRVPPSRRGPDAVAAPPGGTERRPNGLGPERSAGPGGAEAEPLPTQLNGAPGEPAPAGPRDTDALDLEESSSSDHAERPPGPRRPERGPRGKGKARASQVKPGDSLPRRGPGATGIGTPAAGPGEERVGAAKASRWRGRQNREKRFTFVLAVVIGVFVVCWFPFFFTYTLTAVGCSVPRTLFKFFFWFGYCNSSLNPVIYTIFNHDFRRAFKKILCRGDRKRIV
The experiment in a line: Binding affinity to alpha2 adrenergic receptor (unknown origin). The method in brief:
as §1

Data set [3] concerns the target T2, 5-hydroxytryptamine receptor 2C (Homo sapiens, UniProt P28335).
T2 sequence (P28335 whole entry): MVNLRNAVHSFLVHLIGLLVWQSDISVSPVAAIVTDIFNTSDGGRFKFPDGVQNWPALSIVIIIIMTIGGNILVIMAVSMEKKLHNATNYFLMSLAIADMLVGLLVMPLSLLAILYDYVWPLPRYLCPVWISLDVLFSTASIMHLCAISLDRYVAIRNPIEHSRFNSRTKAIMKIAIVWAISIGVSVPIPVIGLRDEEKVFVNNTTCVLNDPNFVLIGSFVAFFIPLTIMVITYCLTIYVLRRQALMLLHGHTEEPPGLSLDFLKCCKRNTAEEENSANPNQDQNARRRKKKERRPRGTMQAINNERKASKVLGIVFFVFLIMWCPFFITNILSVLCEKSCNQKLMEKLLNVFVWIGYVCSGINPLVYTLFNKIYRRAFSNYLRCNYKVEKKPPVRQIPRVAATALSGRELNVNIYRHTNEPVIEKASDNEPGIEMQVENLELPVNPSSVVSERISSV
The experiment in a line: Binding affinity to 5HT2C receptor (unknown origin). The method in brief:
as §1

The target of data set [4] is Voltage-gated inwardly rectifying potassium channel KCNH2 (Homo sapiens, UniProt Q12809). Nature of the data set: Inhibition of human ERG by patch-clamp method. (In general: In patch-clamp work, channel activity is measured electrically.)
Voltage-gated inwardly rectifying potassium channel KCNH2, sequence (Q12809 whole entry): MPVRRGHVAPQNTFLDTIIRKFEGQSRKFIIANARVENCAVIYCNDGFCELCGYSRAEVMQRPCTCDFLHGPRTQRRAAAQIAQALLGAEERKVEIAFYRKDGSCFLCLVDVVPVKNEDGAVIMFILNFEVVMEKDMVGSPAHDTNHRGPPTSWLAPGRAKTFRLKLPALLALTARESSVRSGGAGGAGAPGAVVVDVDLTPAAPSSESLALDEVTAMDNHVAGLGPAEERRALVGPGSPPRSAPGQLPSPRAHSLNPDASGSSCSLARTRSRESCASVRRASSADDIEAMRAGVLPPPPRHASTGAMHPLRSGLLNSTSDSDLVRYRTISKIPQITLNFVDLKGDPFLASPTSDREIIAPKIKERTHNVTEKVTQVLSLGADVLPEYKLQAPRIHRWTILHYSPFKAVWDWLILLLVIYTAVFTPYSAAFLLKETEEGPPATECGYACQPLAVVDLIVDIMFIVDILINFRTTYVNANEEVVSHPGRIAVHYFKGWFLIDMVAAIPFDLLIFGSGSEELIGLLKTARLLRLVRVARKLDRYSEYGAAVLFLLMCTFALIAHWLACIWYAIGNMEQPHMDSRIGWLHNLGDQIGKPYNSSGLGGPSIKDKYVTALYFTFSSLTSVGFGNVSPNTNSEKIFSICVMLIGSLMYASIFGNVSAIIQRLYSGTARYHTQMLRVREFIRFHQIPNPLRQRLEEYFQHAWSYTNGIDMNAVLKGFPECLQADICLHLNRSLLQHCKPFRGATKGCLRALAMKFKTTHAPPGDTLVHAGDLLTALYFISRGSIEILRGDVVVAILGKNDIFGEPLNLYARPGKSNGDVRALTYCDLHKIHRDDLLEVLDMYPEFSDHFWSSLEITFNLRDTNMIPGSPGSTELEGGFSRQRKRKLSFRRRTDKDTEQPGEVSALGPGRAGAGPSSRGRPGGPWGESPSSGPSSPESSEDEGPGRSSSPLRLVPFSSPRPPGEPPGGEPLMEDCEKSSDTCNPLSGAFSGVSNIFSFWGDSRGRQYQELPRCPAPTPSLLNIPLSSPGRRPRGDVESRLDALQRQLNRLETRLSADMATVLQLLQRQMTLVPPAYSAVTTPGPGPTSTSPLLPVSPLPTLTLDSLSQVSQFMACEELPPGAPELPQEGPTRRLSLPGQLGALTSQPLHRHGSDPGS
Another data set addresses Histamine H1 receptor (Homo sapiens, UniProt P35367). The experiment in a line: Binding affinity to H1 receptor (unknown origin). It counts as ADME.
Data set [5] addresses T3, Adrenergic receptor alpha-1 (Homo sapiens, UniProt P35348+P25100+P35368).
T3 sequence (P35348 whole entry): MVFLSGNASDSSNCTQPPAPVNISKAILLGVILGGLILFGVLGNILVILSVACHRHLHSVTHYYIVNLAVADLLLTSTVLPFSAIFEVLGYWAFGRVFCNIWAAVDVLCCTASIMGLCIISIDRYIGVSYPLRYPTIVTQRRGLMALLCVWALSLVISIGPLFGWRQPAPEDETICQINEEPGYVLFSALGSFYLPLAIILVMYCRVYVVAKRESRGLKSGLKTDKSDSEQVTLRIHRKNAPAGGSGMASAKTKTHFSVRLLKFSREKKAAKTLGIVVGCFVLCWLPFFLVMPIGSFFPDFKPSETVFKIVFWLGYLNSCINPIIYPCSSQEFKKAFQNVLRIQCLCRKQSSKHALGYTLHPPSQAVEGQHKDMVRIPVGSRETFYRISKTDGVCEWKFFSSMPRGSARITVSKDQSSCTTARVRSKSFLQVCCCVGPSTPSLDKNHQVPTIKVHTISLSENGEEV
T3 sequence (P25100 whole entry): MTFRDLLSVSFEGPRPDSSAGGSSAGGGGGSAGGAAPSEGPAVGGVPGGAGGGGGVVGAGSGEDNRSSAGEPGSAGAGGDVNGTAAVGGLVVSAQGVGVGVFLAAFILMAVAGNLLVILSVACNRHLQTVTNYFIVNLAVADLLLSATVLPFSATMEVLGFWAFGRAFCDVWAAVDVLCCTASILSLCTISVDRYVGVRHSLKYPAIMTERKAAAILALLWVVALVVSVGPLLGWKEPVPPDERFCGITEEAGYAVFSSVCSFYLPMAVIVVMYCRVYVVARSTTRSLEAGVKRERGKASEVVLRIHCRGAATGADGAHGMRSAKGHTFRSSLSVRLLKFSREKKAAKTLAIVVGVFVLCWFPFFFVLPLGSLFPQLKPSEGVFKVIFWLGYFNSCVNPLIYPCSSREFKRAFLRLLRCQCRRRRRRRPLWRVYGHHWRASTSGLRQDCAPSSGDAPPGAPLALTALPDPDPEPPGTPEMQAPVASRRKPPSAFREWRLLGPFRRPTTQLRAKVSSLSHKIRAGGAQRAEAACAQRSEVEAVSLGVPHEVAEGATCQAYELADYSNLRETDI
T3 sequence (P35368 whole entry): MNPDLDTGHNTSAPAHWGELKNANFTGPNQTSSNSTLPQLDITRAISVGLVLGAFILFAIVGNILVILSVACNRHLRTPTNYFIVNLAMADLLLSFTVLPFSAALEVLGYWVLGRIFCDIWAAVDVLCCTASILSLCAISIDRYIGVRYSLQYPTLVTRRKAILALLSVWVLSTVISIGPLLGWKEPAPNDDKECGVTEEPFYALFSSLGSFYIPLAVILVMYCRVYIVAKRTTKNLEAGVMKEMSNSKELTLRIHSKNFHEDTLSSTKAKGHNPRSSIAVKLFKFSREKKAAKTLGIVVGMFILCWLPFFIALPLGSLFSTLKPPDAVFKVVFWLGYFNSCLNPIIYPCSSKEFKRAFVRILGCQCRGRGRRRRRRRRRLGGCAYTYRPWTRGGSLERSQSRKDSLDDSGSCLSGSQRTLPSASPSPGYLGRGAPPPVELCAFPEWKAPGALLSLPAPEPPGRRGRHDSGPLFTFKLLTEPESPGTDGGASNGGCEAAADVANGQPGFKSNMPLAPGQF
Nature of the data set: Binding affinity to alpha1 adrenergic receptor (unknown origin). It is filed as protein assay.

The target in data set [6] is T4, 5-hydroxytryptamine receptor 1A (Homo sapiens, UniProt P08908).
T4 sequence (P08908 whole entry): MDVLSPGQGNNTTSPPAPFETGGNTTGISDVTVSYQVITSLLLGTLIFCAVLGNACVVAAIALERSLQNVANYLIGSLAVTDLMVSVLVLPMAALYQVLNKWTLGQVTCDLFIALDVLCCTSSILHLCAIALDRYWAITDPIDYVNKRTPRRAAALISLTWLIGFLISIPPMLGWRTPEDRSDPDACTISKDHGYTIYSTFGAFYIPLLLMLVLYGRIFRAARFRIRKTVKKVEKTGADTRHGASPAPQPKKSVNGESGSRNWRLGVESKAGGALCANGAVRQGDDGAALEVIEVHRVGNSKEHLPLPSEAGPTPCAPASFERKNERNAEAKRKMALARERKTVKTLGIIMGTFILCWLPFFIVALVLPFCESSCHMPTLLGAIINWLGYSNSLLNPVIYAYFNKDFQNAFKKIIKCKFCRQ
Nature of the data set: Binding affinity to 5HT1A receptor (unknown origin). In outline:
as §1

For data set [7], the target named is 5-hydroxytryptamine receptor 2A (Homo sapiens, UniProt P28223). Nature of the data set: Binding affinity to 5HT2A receptor (unknown origin).
5-hydroxytryptamine receptor 2A, sequence (P28223 whole entry): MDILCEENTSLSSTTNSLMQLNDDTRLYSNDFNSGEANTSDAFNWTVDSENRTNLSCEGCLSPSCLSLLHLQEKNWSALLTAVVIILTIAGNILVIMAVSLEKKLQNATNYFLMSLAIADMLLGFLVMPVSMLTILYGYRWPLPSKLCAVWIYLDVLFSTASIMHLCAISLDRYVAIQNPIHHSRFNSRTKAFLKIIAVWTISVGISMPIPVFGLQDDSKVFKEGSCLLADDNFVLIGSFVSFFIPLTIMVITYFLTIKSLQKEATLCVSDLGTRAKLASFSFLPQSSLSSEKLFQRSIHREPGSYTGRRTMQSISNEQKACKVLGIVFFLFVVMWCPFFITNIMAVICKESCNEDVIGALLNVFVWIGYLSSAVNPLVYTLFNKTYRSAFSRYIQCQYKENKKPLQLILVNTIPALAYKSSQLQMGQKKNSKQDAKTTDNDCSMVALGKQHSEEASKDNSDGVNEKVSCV
A further data set concerns the target D(2) dopamine receptor (Homo sapiens, UniProt P14416). Nature of the data set: Binding affinity to D2 receptor (unknown origin). The method in brief:
as §1

Data set [8] deals with Rattus norvegicus. The experiment in a line: Memory enhancement effect in rat assessed as increase in total exploratory time for novel objects at 0.1 mg/kg, po administered 1 hr prior to acquisition trial and measured after 24 hrs by novel object recognition test. Conditions: time 25.0 hrs. It counts as functional, organism-based.
The test system of data set [9] is Mus musculus. The experiment in a line: Antipsychotic activity in po dosed mouse assessed as suppression of apomorphine-induced climbing behaviour. It is filed as functional. The method in brief: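 Mice climbing induced by apomorphine 1.0 mg/kg sc. Test article given po at 0.01, 0.03, 0.1, 0.3 and 1.0 mg/kg in 30% PEG 400. ED50 reported with 95% confidence limits.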

In data set [10] the test system is Rattus norvegicus. The experiment in a line: Antipsychotic activity in po dosed rat assessed as suppression in conditioned avoidance response measured after 90 mins by CAR test. It counts as functional. Conditions: 1.5 h. The method in brief: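 Rat conditioned avoidance responding tested 90 min after a single oral dose of 0.05, 0.15, 0.45 or 1.35 mg/kg in 30% PEG 400. n = 10 per group. Mean ± SEM, compared with vehicle (P < 0.05). ED50 reported.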

Data set [11] in a line: Induction of catalepsy in po dosed mouse by vertical grid and elevated bar test. It is filed as organism-based. The settings on record: in vivo. The method in brief:
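Mouse catalepsy scored by vertical grid and elevated bar tests. Oral doses of 1, 5, 15, 45 and 100 mg/kg in 30% PEG 400. ED50 reported with 95% confidence limits.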

Data set [12] concerns Mus musculus. Nature of the data set: Antipsychotic activity in po dosed mouse assessed as suppression in DOI-induced head twitching response. It is filed as functional. The method in brief: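 Mouse head twitch induced by DOI 1.0 mg/kg ip. Oral pretreatment at 0.01, 0.03, 0.1, 0.3 and 1.0 mg/kg in 30% PEG 400. ED50 reported with 95% confidence limits.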
The subject of data set [13] is Mus musculus. The experiment in a line: Antipsychotic activity in po dosed mouse assessed as reduction in MK-801-induced hyperlocomotor activity. It counts as functional. The method in brief: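 Mice hyperactivity induced by MK-801 0.3 mg/kg sc, locomotor activity recorded. Oral dosing at 0.01–1.0 mg/kg (five doses) in 30% PEG 400. ED50 reported with 95% confidence limits.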

Data set [14] can be described thus: Therapeutic index, ratio of ED50 for induction of catalepsy in po dosed mouse to ED50 for antipsychotic activity in po dosed mouse assessed as reduction in MK-801-induced hyperlocomotor activity. It is filed as toxicity, organism-based. The settings on record: in vivo, read-out: Ratio ED50. The method in brief: (§2)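 Therapeutic index is the catalepsy ED50 divided by the efficacy ED50 from the apomorphine climbing or MK-801 hyperactivity model. All were oral dosing in mice, vehicle 30% PEG 400.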

Data set [15] is described as follows: Therapeutic index, ratio of ED50 for induction of catalepsy in po dosed mouse to ED50 for antipsychotic activity in po dosed mouse assessed as suppression of apomorphine-induced climbing. It is filed as toxicity, organism-based. Conditions: in vivo, read-out: Ratio ED50. The method in brief:
as §2

The source made the active and inactive calls. The rule behind the calls is not given here.

Usually Ki stands for the dissociation constant of the complex between target and ligand, obtained from inhibition or displacement. A higher Ki goes with a looser hold on the target. Usually IC50 stands for the point on the concentration scale where inhibition reaches its midpoint. The ED50 is the midpoint of the dose-response relation.

D(2) dopamine receptor, sequence (P14416 whole entry): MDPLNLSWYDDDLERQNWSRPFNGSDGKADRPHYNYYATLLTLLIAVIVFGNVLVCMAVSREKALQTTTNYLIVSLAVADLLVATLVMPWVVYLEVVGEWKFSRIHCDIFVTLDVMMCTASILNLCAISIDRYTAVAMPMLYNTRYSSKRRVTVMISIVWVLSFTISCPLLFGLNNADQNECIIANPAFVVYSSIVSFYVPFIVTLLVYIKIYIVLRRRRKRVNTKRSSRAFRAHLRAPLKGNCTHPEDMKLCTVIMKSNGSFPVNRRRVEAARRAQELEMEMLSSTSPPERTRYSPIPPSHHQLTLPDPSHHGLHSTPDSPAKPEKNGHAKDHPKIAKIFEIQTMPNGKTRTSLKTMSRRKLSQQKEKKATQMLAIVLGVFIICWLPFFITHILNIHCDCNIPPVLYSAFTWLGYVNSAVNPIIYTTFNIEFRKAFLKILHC
5-hydroxytryptamine receptor 6, sequence (P50406 whole entry): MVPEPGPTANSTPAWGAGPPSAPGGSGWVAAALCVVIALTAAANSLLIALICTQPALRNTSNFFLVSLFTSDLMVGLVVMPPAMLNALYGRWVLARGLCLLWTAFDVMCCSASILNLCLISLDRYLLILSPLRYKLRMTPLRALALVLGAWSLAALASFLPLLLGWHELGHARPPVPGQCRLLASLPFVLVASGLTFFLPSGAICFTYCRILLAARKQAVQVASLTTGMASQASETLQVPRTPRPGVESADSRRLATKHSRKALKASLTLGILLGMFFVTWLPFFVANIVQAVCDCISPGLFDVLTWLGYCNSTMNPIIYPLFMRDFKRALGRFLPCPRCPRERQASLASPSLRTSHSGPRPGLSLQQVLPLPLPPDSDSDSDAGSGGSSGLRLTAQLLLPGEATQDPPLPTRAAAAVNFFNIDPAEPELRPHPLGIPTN
Histamine H1 receptor, sequence (P35367 whole entry): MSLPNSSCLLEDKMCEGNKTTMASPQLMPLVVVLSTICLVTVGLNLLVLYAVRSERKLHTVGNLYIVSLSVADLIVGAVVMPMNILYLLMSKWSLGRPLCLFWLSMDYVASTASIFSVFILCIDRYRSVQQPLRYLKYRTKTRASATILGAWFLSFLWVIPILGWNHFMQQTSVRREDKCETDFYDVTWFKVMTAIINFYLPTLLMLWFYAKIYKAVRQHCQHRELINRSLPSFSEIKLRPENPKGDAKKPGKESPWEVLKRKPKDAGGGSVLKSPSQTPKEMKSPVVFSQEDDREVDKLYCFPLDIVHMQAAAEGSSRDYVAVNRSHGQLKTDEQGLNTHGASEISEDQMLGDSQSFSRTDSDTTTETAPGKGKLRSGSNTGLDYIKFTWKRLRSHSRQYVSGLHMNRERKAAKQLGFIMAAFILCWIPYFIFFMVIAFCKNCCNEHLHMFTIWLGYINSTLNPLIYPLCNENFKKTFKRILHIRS

Take `CC(=O)Nc1ccc(OCCCCN2CCC(c3noc4cc(F)ccc34)CC2)cc1`: the inhibition constant Ki in [1] came to 765 nM; in [2], 193 nM; in [3], 186 nM; on Histamine H1 receptor it was 54.2 nM; in [5] it was 195 nM; in data set [6], 1230 nM. In addition, the figures for the Ki (in data set [7]; on D(2) dopamine receptor) were 224 nM and 1140 nM, respectively. The compound further showed an IC50 in data set [4] of 369 nM.
Turning to `Cc1nc2n(c(=O)c1CCN1CCC(c3noc4cc(F)ccc34)CC1)CCCC2` [RISPERIDONE], the result in the data set on Rattus norvegicus [8] was inactive. In addition, the median effective dose (ED50) is 0.025 mg/kg in the data set on Mus musculus [9]; 0.49 mg/kg in the data set on Rattus norvegicus [10]; 1.2 mg/kg in data set [11]; 0.019 mg/kg with Mus musculus [12]; 0.011 mg/kg in the data set on Mus musculus [13].
For `O=C(CCCN1CCC(O)(c2ccc(Cl)cc2)CC1)c1ccc(F)cc1` [HALOPERIDOL], the selectivity ratio in data set [14] came to 22.5; in [15], 6.8. Moreover, the ED50 came out at 0.53 mg/kg with Mus musculus [9], 3.6 mg/kg in data set [11], 0.92 mg/kg with Mus musculus [12] and 0.16 mg/kg in the data set on Mus musculus [13].
